In publication PMC9202693 (The Journal of General Physiology, 2022):
Entries after “also recorded” stand apart in the source; their conditions may differ. Where two headings read alike, the source gives them in different places. Positions of bridges follow the written chain, without caps; N, C: chain ends. Residues, ends and D or L forms follow the SMILES beside them. No end group written: not given here.

Key:
KV1.2 [1] = target: T1, KV1.2 (Homo sapiens, UniProt P16389); experiment: Whole-cell patch-clamp block of KV1.2 current, transiently transfected CHO cells; format: cell-based
T1 sequence (P16389 whole entry, the tested form may be a part): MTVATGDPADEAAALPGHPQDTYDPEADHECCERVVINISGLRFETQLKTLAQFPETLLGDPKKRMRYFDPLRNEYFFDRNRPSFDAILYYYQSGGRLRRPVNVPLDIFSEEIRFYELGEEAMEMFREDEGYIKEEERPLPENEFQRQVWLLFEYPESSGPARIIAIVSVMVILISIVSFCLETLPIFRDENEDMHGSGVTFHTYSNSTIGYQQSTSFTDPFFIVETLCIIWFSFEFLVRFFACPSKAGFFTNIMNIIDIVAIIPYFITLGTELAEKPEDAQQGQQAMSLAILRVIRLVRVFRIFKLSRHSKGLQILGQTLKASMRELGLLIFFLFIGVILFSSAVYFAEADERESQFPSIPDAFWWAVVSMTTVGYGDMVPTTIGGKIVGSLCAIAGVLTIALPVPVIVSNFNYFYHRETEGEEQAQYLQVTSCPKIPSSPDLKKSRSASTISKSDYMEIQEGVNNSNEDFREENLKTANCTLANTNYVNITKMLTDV
Method in brief: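 hKV1.2 was expressed transiently in CHO cells, and GFP-positive cells were recorded 24–36 h after transfection. Whole-cell currents were evoked by 15-ms pulses to +50 mV from −120 mV every 15 s at 20–25°C, with leak below 10%, using gravity perfusion. RCF was peak I/I0 at equilibrium block.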

KV1.3 [2] = target: T2, KV1.3 (Homo sapiens, UniProt P22001); format: cell-based
T2 sequence (P22001 whole entry, the tested form may be a part): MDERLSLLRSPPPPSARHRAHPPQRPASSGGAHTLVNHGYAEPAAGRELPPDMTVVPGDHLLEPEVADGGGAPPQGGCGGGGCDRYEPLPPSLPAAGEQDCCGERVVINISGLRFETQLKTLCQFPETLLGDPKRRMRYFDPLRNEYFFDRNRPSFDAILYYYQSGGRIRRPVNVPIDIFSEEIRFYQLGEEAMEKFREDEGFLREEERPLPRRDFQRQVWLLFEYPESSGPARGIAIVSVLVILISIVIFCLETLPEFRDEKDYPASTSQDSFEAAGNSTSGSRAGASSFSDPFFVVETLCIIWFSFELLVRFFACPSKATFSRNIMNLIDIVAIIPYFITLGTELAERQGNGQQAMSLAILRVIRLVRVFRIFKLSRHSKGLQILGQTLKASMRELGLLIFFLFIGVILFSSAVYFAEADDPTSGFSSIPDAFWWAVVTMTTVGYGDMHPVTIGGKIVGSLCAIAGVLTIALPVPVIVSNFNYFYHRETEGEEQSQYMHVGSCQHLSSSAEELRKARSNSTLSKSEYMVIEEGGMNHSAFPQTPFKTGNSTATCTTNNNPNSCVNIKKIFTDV
Method in brief: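 PBMCs from healthy donors were cultured 3–6 days in RPMI 1640 with 10% FBS and PHA (2, 5 or 10 µg/ml) to raise KV1.3. Whole-cell currents were evoked by 15-ms pulses to +50 mV from −120 mV every 15 s at 20–25°C, with gravity perfusion. Remaining current fraction was peak I/I0 at equilibrium block. Points (3–5 records each) were Hill-fitted for Kd and H. Perfusion control was 10 mM TEA+; wash-out used toxin-free solution.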

KV1.2 [3] = target: T1, KV1.2; experiment: Binding kinetics of Cm28 block of KV1.2; format: cell-based
Method in brief: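 KV1.2 transiently transfected into CHO cells; GFP-positive cells recorded 24–36 h post-transfection by whole-cell voltage clamp. Normal bath (mM): 145 NaCl, 5 KCl, 2.5 CaCl2, 1 MgCl2, 5.5 glucose, 10 HEPES, pH 7.35. 15-ms pulses to +50 mV from Vh −120 mV every 15 s with 2 nM toxin. Normalized peak current versus time fitted single-exponentially for wash-in/wash-out (τon, τoff); kon, koff from bimolecular model.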

KV1.3 [4] = target: T2, KV1.3; experiment: Binding kinetics of Cm28 block of KV1.3; format: cell-based
Method in brief: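 Activated human peripheral T lymphocytes (PHA-stimulated PBMCs) recorded by whole-cell voltage clamp in normal Na+-based bath, pH 7.35. 15-ms pulses to +50 mV from Vh −120 mV every 15 s. Wash-in and wash-out time courses of normalized peak current fitted with single exponentials. 1/τon and 1/τoff versus toxin concentration fitted by linear regression to give kon and koff, assuming simple bimolecular binding.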

KV1.2 [5] = target: T1, KV1.2; experiment: Voltage dependence of activation; format: cell-based; details: KV1.2, 2 nM Cm28
Method in brief: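 CHO cells were transiently transfected with GFP-tagged hKV1.2 and recorded by whole-cell clamp 24–36 h later at 20–25°C. For G-V, 300-ms steps from −70 to +80 mV in 10 mV increments were applied, with tail currents at −120 mV normalized to the maximum. For instantaneous I-V, 200-ms ramps to +50 mV were used. Pulses were given every 15 s. Traces are three-trace averages in control and at equilibrium block.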

hKV1.1 = experiment: Selectivity, patch-clamp, hKV1.1 in CHO cells; format: cell-based, human
Method in brief: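 hKV1.1 (KCNA1, GFP-tagged vector) transiently transfected into CHO cells with Lipofectamine; GFP-positive cells recorded 24–36 h later by whole-cell voltage clamp. Normal bath (mM): 145 NaCl, 5 KCl, 2.5 CaCl2, 1 MgCl2, 5.5 glucose, 10 HEPES, pH 7.35. Remaining current fraction = peak current with/without 150 nM toxin at equilibrium block; mean ± SEM.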

hKV1.5 = experiment: Selectivity, patch-clamp, hKV1.5 in CHO cells; format: cell-based, human; details: 150 nM Cm28, 8–20 pulses (2–5 min), n ≥ 3
Method in brief: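 Whole-cell KV1.5 currents recorded in normal bath (mM): 145 NaCl, 5 KCl, 2.5 CaCl2, 1 MgCl2, 5.5 glucose, 10 HEPES, pH 7.35. Remaining current fraction calculated as the ratio of peak currents with and without 150 nM test compound after 8–20 repeated depolarizing pulses (2–5 min). Reported as mean ± SEM, n ≥ 3.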

hKV11.1 (hERG1) = experiment: Selectivity, patch-clamp, hKV11.1 in human embryonic kidney 293 cells; format: cell-based; details: 150 nM Cm28, 8–20 pulses (2–5 min), n ≥ 3
Method in brief: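 HEK293 cells stably expressing hKV11.1. Pipette (mM): 140 KCl, 2 MgCl2, 10 HEPES, 10 EGTA, pH 7.3. Step to +20 mV (1.25 s) from Vh −80 mV, then −40 mV (2 s), every 30 s. Peak tail current I/I0 at 150 nM after 8–20 pulses; n ≥ 3.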

hKCa3.1 = experiment: Selectivity, patch-clamp, hKCa3.1 in CHO cells; format: cell-based, human; details: 150 nM Cm28, 8–20 pulses (2–5 min), n ≥ 3
Method in brief: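 Whole-cell KCa3.1 currents recorded with 150-ms ramps to +50 mV from −120 mV every 10 s. Bath (mM): 145 Na L-aspartate, 5 KCl, 10 HEPES, 5.5 glucose, 2.5 CaCl2, 1 MgCl2, pH 7.4. Pipette (mM): 150 K-Asp, 5 HEPES, 8.5 CaCl2, 1.0 MgCl2, pH 7.22. Peak I/I0 at 150 nM after 8–20 pulses (2–5 min); mean ± SEM, n ≥ 3.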

mKCa1.1 = experiment: Selectivity, patch-clamp, mKCa1.1 in human embryonic kidney 293 cells; format: cell-based; details: 150 nM Cm28, 8–20 pulses (2–5 min), n ≥ 3
Method in brief: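 HEK293 cells stably expressing mKCa1.1 recorded in whole-cell mode in normal bath (145 NaCl, 5 KCl, 2.5 CaCl2, 1 MgCl2, 5.5 glucose, 10 HEPES mM, pH 7.35). Cells depolarized to +100 mV for 600 ms from Vh −100 mV. Peak I/I0 at 150 nM after 8–20 pulses (2–5 min); mean ± SEM, n ≥ 3.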

hNaV1.4 = experiment: Selectivity, patch-clamp, hNaV1.4 in human embryonic kidney 293 cells; format: cell-based; details: 150 nM Cm28, 8–20 pulses (2–5 min), n ≥ 3
Method in brief: (§1)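 Whole-cell Na+ currents evoked by 15-ms steps to 0 mV every 10 s. Normal Na+-based bath, pH 7.35. Pipette (mM): 10 NaCl, 105 CsF, 10 HEPES, 10 EGTA, pH 7.2. Remaining peak current fraction at 150 nM after 8–20 pulses (2–5 min); mean ± SEM, n ≥ 3. NaV1.4 was recorded in HEK293 cells stably expressing the channel.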

hNaV1.5 = experiment: Selectivity, patch-clamp, hNaV1.5 in CHO cells; format: cell-based, human; details: 150 nM Cm28, 8–20 pulses (2–5 min), n ≥ 3
Method in brief: as §1

hHV1 = experiment: Selectivity, patch-clamp, hHV1 in CHO cells; format: cell-based, human; details: 150 nM Cm28, 8–20 pulses (2–5 min), n ≥ 3
Method in brief: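 Whole-cell proton current measured with a 1.0-s ramp to +100 mV from Vh −60 mV every 15 s. Bath (mM): 60 Na L-aspartate, 80 MES, 5.5 glucose, 6 MgCl2, pH 7.4. Pipette (mM): 90 Na L-aspartate, 80 MES, 6 MgCl2, 3.3 glucose, pH 6.17. Remaining current fraction (peak I/I0) taken at 150 nM after 8–20 pulses; mean ± SEM, n ≥ 3.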

CD4^+ TEM lymphocytes [6] = experiment: LDH cytotoxicity assay; format: cell-based, human; details: for cytotoxicity (LDH): 24 h culture, 1.5 μM Cm28 or 50 nM rMgTx, quiescent or TCR-activated cells, three independent experiments
Method in brief: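 CD4+ TEM cells, unstimulated or anti-CD3-stimulated, were cultured 24 h with or without test peptide. Medium samples were mixed with LDH reaction substrate for 30 min in the dark, then stop solution was added. Activity was taken as A490 minus A680, and percent cytotoxicity was calculated against controls. Spontaneous and maximum controls were sterile water and lysis buffer (45 min, 37°C). Positive control: 50 mM NaN3. Three donors, two technical repeats, mean ± SEM.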

[7] = system: CD40L expression in CD4^+ TEM lymphocytes; experiment: Expression of CD40L; format: cell-based, human
Method in brief: (§2)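 CD4+ TEM cells were isolated from healthy-donor PBMCs by negative magnetic selection and held at 1 × 10^6 cells/ml in RPMI 1640 with 10% FBS. They were pre-incubated 30 min with test peptide, then stimulated 24 h at 37°C on plate-bound anti-CD3 (OKT3, 1 µg/well) with toxin kept present. Cells were stained 20 min at 4°C with anti-CD25 and anti-CD154. Gating was FSC/SSC, 10,000 events. MFI was normalized to the stimulated untreated control. Duplicates, three donors.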

[8] = system: IL2R expression in CD4^+ TEM lymphocytes; experiment: Expression of IL2R; format: cell-based, human
Method in brief: as §2

KV channels = details: ref Bartok et al., 2014, cited from earlier work
CD4^+ TEM lymphocytes [9] = experiment: Cell viability, Zombie NIR flow cytometry; format: cell-based, human; details: 24 h culture, 1.5 μM Cm28 or 50 nM rMgTx, quiescent or TCR-activated cells, three independent experiments
[10] = 1.5 µM Cm28, anti-CD3–activated, 24 h
[11] = US + Cm28 (1.5 µM), not exposed to anti-CD3
[12] = 5 nM rMgTx, 30 min pre-incubation, 24 h anti-CD3 stimulation, decreased to

## CC(C)[C@@H]1NC(=O)[C@@H]2CSSC[C@H](NC(=O)[C@@H](N)CCCCN)C(=O)N[C@@H](CCCNC(=N)N)C(=O)N[C@@H](CCC(=O)O)C(=O)N[C@H]3CSSC[C@H](NC(=O)[C@H](CCCCN)NC(=O)CNC(=O)[C@H](CC(N)=O)NC1=O)C(=O)N[C@@H](C(C)C)C(=O)N[C@H](C(=O)N1CCC[C@H]1C(=O)N[C@@H](C)C(=O)O)CSSC[C@H](NC(=O)[C@H](CO)NC(=O)[C@@H]1CCCN1C(=O)[C@H](CO)NC(=O)[C@H]([C@@H](C)O)NC(=O)[C@H](CC(N)=O)NC(=O)CNC3=O)C(=O)N[C@@H](Cc1ccc(O)cc1)C(=O)N[C@@H](Cc1ccccc1)C(=O)N[C@@H](CO)C(=O)NCC(=O)N[C@@H](CC(N)=O)C(=O)N2 [Cm28] (H-KCRECGNTSPSCYFSGNCVNGKCVCPA-OH; disulfide 2-18, 5-23, 12-25; N-terminus assumed)
KV1.2 [1]; KV1.2, Hill fit of dose-response, n = 3–5
  Hill coefficient (H): 1.04
KV1.2 [1]; wash-out with toxin-free solution after 2 nM Cm28, took several minutes
  recovery from block, % of control current: ~85%
KV1.3 [2]; KV1.3, Hill fit of dose-response, n = 3–5
  Hill coefficient (H): 0.93
KV1.3 [2]; read-out: inhibition of current at block equilibrium
  inhibition at 0.002 µM: ~58%
KV1.3 [2]; wash-out with toxin-free solution after 2 nM Cm28
  time for 90% recovery from block: 10 min
KV1.2 [3]
  koff: 0.0013 s⁻¹
  kon: 1.1e+06 M⁻¹ s⁻¹
KV1.3 [4]
  koff: 0.0028 ± 0.000215 s⁻¹
  kon: 1.3e+06 M⁻¹ s⁻¹
KV1.2 [5]
  shift in G-V curve / activation threshold: did not introduce any substantial shift in the G-V curve of KV1.2
hKV1.1; 150 nM Cm28, equilibrium block
  reduction of KV1.1 current: ~27%
hKV1.1; compared with KV1.2 and KV1.3
  fold less affinity for KV1.1 (vs KV1.2 and KV1.3): ~400 fold
hKV1.1; text of Discussion, high concentration ∼100× of Kd for KV1.3
  inhibition of KV1.1: did not inhibit
hKV1.5
  inhibition of KV1.5: did not inhibit
hKV11.1 (hERG1)
  inhibition of KV11.1: did not inhibit
hKCa3.1
  inhibition of KCa3.1: did not inhibit
mKCa1.1
  inhibition of KCa1.1: did not inhibit
hNaV1.4
  inhibition of NaV1.4: did not inhibit
hNaV1.5
  inhibition of NaV1.5: did not inhibit
hHV1
  inhibition of hHV1: did not inhibit
CD4^+ TEM lymphocytes [6]
  cytotoxicity (LDH): < 1%
[7]; [10]
  CD40L expression in activated cells: strongly inhibited; also recorded: significantly reduced
[7]; [11]
  CD40L expression in unstimulated cells: no change
[8]; [10]
  IL2R expression in activated cells: strongly inhibited; also recorded: significantly reduced
[8]; [11]
  IL2R expression in unstimulated cells: no change

## [N-]=[N+]=[N-].[Na+] [NaN3, sodium azide]
CD4^+ TEM lymphocytes [6]; 50 mM NaN3
  cytotoxicity (LDH), positive control: 15%

## CC[N+](CC)(CC)CC.[Cl-] [TEA^+, reference compound]
KV1.3 [2]; 10 mM TEA^+, KV1.3
  inhibition in peak current, perfusion control: ~50%

## ChTx [reference compound]
KV1.2 [1]; 14 nM ChTx, KV1.2
  inhibition in peak current, perfusion control: ~50%
KV channels
  block of KV1.x channel subtypes: blocks more than one KV1.x channel subtypes with high affinity

## MgTx (TIINVKCTSPKQCLPPCKAQFGQSAGAKCMNGKCKCYPH; UniProt P40755 1-39, looked up)
KV channels
  block of KV1.x channel subtypes: blocks more than one KV1.x channel subtypes with high affinity
KV channels; listed as margatoxin
  block of KV1.x channel subtypes: blocks different KV channels

## rMgTx (TIINVKCTSPKQCLPPCKAQFGQSAGAKCMNGKCKCYPH; ends and bridges not checked; cysteine pairing not given here; UniProt P40755 1-39, looked up) [reference compound]
CD4^+ TEM lymphocytes [9]
  viable cells: ≥ 90%
CD4^+ TEM lymphocytes [6]
  cytotoxicity (LDH): < 2%
[7]; [12]
  CD40L expression, normalized to stimulated non-treated control: ~51%
[8]; [12]
  IL2R expression, normalized to stimulated non-treated control: ~48%
